For data set [1], the system named is Plasmodium falciparum 3D7.
The nature of data set [2]: Lipophilicity, LogD of compound by reverse phase HPLC analysis.
Data set [3] is described as follows: Binding affinity to SRPK2 in Plasmodium falciparum 3D7 blood stage extract incubated for 1 hr in presence of ATP-competitive kinase inhibitor by kinobeads based pull down assay. As to conditions: read-out: Kd(app). The essentials:
(§1)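 The free compound competed over six concentrations from 0.08 to 20 μM. Proteins were digested by a modified SP3 protocol, labelled with TMT 10-plex and quantified by LC-MS/MS. Apparent Kd was derived from IC50 corrected for bead depletion. Two independent experiments were run.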

A further data set deals with L929. The data set can be described thus: Cytotoxicity against mouse L929 cells assessed as reduction in viability by dual luciferase reporter gene assay. The data set is classed as ADME, cell-based.
In a further data set the target is T1, Casein kinase I (Plasmodium falciparum (isolate 3D7), UniProt Q8IHZ9).
T1 sequence (Q8IHZ9 whole entry): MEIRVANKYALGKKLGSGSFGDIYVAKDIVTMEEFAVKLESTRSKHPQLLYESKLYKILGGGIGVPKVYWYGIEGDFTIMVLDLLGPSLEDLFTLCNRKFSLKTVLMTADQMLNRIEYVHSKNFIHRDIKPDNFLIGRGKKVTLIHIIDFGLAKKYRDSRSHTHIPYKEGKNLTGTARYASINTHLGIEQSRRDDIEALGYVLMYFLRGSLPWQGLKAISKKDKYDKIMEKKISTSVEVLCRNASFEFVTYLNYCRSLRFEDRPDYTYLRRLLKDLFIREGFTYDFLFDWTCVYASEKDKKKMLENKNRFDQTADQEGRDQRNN
In words: Binding affinity to CK1 in Plasmodium falciparum 3D7 blood stage extract incubated for 1 hr by kinobeads based pull down assay. As to conditions: read-out: Kd(app). The essentials: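 Chemoproteomic competition binding: Sepharose beads derivatized at 1 mM with the immobilized ligand (kinobeads prepared likewise). Free compound competed at six concentrations, 0.08–20 μM. Proteins were SP3-digested, TMT 10-plex labelled and quantified by LC-MS/MS on an Orbitrap. IC50 from the competition curve; apparent Kd corrected for protein depletion by the beads. Two independent experiments.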

Data set [4] has as its target T2, Calcium-dependent protein kinase 4 (Plasmodium falciparum (isolate 3D7), UniProt Q8IBS5).
T2 sequence (Q8IBS5 whole entry): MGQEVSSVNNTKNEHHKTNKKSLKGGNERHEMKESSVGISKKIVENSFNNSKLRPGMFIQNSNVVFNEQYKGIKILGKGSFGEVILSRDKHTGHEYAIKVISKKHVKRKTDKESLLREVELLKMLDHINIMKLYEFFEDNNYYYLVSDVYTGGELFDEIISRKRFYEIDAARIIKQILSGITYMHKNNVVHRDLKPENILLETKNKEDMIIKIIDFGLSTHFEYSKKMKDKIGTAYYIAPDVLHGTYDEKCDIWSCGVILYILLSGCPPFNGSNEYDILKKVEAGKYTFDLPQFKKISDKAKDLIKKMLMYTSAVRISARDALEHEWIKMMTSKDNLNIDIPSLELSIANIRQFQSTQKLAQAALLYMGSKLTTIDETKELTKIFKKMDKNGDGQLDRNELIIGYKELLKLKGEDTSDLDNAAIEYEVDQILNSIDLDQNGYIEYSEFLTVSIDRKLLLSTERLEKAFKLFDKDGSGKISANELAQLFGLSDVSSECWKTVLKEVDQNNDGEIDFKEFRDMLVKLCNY
In words: Binding affinity to CDPK4 in Plasmodium falciparum 3D7 blood stage extract incubated for 1 hr by kinobeads based pull down assay. As to conditions: read-out: Kd(app). Put shortly:
(§2)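 Chemoproteomic competition used kinobeads or Sepharose beads derivatized with ligand at 1 mM. Free compound was tested at six concentrations between 0.08 and 20 μM, in two independent experiments. Proteins were SP3-digested, TMT 10-plex labelled and measured by LC-MS/MS. IC50s came from competition curves, and apparent Kd was corrected for protein depletion by the beads.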

In another data set the test system is Plasmodium falciparum. The data set can be described thus: Antiplasmodial activity against Plasmodium falciparum 3D7A erythrocytic stage assessed as reduction in [3H]hypoxanthine incorporation preincubated for 24 hrs followed by [3H]hypoxanthine addition and measured after 24 hrs by microbeta scintillation counting method. In kind it is functional, organism-based. Put shortly: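 Nine threefold serial dilutions from 5 μM top concentration. Incubated 24 h at 37 °C under 5% CO2/5% O2/90% N2, then 0.2 μCi [3H]-hypoxanthine per well for another 24 h. Cells harvested on glass fibre filters and counted. Data normalized to compound-free parasitized RBCs; IC50 fitted.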

Data set [5] addresses T3, Calcium-dependent protein kinase 1 (Plasmodium falciparum, UniProt P62344). In words: Binding affinity to CDPK1 in Plasmodium falciparum 3D7 blood stage extract incubated for 1 hr in presence of ATP-competitive kinase inhibitor by kinobeads based pull down assay. As to conditions: read-out: Kd(app). The essentials: as §2
Data set [6] addresses T3, Calcium-dependent protein kinase 1. In words: Binding affinity to CDPK1 in Plasmodium falciparum 3D7 blood stage extract incubated for 1 hr by kinobeads based pull down assay. Particulars: read-out: Kd(app). The essentials: as §2
For data set [7], the target named is T2, Calcium-dependent protein kinase 4. In words: Binding affinity to CDPK4 in Plasmodium falciparum 3D7 blood stage extract incubated for 1 hr in presence of ATP-competitive kinase inhibitor by kinobeads based pull down assay. As to conditions: read-out: Kd(app). The essentials:
as §2

Data set [8] is described as follows: Binding affinity to GSK3 in Plasmodium falciparum 3D7 blood stage extract incubated for 1 hr by kinobeads based pull down assay. As to conditions: read-out: Kd(app). Put shortly: as §1
Data set [9] in a line: Binding affinity to GSK3 in Plasmodium falciparum 3D7 blood stage extract incubated for 1 hr in presence of ATP-competitive kinase inhibitor by kinobeads based pull down assay. As to conditions: read-out: Kd(app). The essentials:
as §1

A short description of data set [10]: Permeability of compound by PAMPA.
A short description of data set [11]: Aqueous solubility of compound. As to conditions: buffer.

In brackets after ≈: the same amount, converted by molar mass. Activity calls are given as the source filed them. The calls are words filed in the database; no cut-off is given here.

This note sets out measurements from ChEMBL document CHEMBL4414601 (J Med Chem, 2019).

T3 sequence (P62344 whole entry): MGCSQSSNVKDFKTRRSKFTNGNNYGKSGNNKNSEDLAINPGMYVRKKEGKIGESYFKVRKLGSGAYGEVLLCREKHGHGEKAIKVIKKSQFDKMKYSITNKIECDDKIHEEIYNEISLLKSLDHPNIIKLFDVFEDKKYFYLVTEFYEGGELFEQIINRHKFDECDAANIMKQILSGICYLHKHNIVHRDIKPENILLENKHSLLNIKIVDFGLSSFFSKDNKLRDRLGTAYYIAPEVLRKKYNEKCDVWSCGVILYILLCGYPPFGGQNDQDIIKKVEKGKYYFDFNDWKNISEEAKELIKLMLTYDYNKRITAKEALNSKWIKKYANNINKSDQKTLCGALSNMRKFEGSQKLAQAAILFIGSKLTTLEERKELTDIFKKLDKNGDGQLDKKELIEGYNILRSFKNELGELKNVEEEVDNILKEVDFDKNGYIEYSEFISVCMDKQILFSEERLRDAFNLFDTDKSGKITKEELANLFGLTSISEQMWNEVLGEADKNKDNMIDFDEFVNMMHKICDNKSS

For `Fc1ccc(-c2nc(C3CCNCC3)sc2-c2ccnc(NCCN3CCSCC3)n2)cc1`, the “Kd(app)” value in data set [1] was “inactive”. In data set [2], this compound returned a chromatographic logD of 2.84. Besides, the Kd is above 20000 nM in [3]; 1500 nM at Casein kinase I; 60 nM in data set [4]; 2100 nM in data set [5]; 2100 nM in data set [6]; 60 nM in [7]. Moreover, the Kd in data set [8] and in [9] was 5300 nM in each case. For the same compound, the results for the EC50 with L929 and in the data set on Plasmodium falciparum were 15100 nM and 4030 nM, respectively. The same compound gave a Papp in data set [10] of 31 ×10⁻⁶ cm/s. In addition, the solubility in data set [11] came to 491 µM (≈ 238 µg/mL).
